# Measured values gathered from unrelated publications.
# Effect on: cell growth or viability
SMILES,cell line,test,conditions,IC50
CC(C)c1cc(C(=O)N2Cc3ccccc3C2)c(O)c2c1CCC2,UMUC3,ATP luminescence,72 h,57.4 µM
COc1cc(Nc2nccc(-c3cnn4nc(OC)ccc34)n2)cc(C(F)(F)F)c1,NCI-H1581,ATP luminescence,,0.41 µM
CC(C)c1cc(C(=O)N2Cc3ccccc3C2)c(O)c2ccoc12,UMUC3,ATP luminescence,72 h,71.6 µM
COc1ccc(/C=C/C(=O)/C=C/c2c(C)nn(-c3ccccc3)c2Cl)cc1O,LLC-PK1,MTT,72 h,16.1 µM
O=c1c(O)c(-c2ccc(O)cc2)oc2cc(O)cc(O)c12,RD,WST-1,48 h,54.1 µM
Cc1ncn2c(=O)n(C)nnc12,U-118-MG,resazurin,7 days,7 µM
CC(C)c1cc(C(=O)N2Cc3ccccc3C2)c(O)c2c1C(=O)CC2,UMUC3,ATP luminescence,72 h,55.6 µM
Cc1ccc(-c2nn(-c3ccc(S(C)(=O)=O)cc3)cc2/C=N\N=c2/[nH]c(-c3ccc([N+](=O)[O-])cc3)cs2)cc1,F180,MTT,48 h,99.5 µM
CC(C)c1cc(C(=O)N2Cc3ccccc3C2)c(O)c2[nH]nnc12,UMUC3,ATP luminescence,72 h,> 100 µM
CCCCN(CCCC)C(=O)c1ncn2c(=O)n(C)nnc12,U-118-MG,resazurin,7 days,62 µM
COc1cc2c(Oc3ccc(NC(=O)C4(C(=O)Nc5ccc(F)cc5)CC4)cc3F)ccnc2cc1OCCCN1CCOCC1,RD,,72 h,0.22 µM
CC(O)(CS(=O)(=O)c1ccc(F)cc1)C(=O)Nc1ccc(C#N)c(C(F)(F)F)c1 (stereo not drawn),LAPC4,MTT,7 days,9 µM
CN1C(=O)c2cc(C(N)=O)nc3c(N)c(Cl)c(N)c1c23,HCC44,,,15.3 µM
CC(C)c1cc(C(=O)N2Cc3ccccc3C2)c(O)c2c1C=CC2,UMUC3,ATP luminescence,72 h,59.4 µM
O=c1[nH]cc(F)c(=O)[nH]1,RD,WST-1,48 h,21.1 µM
COc1cc(/C=C/C(=O)CC(=O)/C=C/c2ccc(O)c(OC)c2)ccc1O,LLC-PK1,MTT,72 h,> 25 µM
Cc1cc(-c2nc(C(=O)Nc3cc4oc(N5CCOCC5)nc4nc3N3CC[C@@H](O)C3)co2)ccn1,SU-DHL-4,,5 days,> 10 µM
COc1ccc(-c2nn(-c3ccc(S(C)(=O)=O)cc3)cc2C=N/N=c2\[nH]c(-c3ccc([N+](=O)[O-])cc3)cs2)cc1,F180,MTT,48 h,28.5 µM
CC(=O)O[C@H]1C(=O)[C@@]2(C)[C@H]([C@H](OC(=O)c3ccccc3)[C@]3(O)C[C@H](OC(=O)[C@H](O)[C@@H](NC(=O)c4ccccc4)c4ccccc4)C(C)=C1C3(C)C)[C@]1(OC(C)=O)CO[C@@H]1C[C@@H]2O,LLC-PK1,MTT,72 h,0.73 µM
COc1cccc2c1C(=O)c1c(O)c3c(c(O)c1C2=O)C[C@@](O)(C(=O)CO)C[C@@H]3O[C@H]1C[C@H](N)[C@H](O)[C@H](C)O1,Caco-2,MTT,24 h,12.3 µM
O=C(Nc1ccc(Cl)cc1)c1ccc([N+](=O)[O-])o1,NCI-H1650,resazurin,96 h,0.38 µM
CC(C)c1cc(C(=O)N2Cc3ccccc3C2)c(O)c2c1CCC2=O,UMUC3,ATP luminescence,72 h,> 100 µM
C[C@@H]1[C@H](O)[C@@H](C)/C=C/C=C/C=C/C=C/C=C/C=C/C=C/[C@H](O[C@@H]2O[C@H](C)[C@@H](O)[C@H](N)[C@@H]2O)C[C@@H]2O[C@](O)(C[C@@H](O)C[C@@H](O)[C@H](O)CC[C@@H](O)C[C@@H](O)CC(=O)O[C@H]1C)C[C@H](O)[C@H]2C(=O)O,LLC-PK1,neutral red,48 h,0.6 µg/mL
CS(=O)(=O)c1ccc(-n2cc(/C=N/N=c3\[nH]c(-c4ccc([N+](=O)[O-])cc4)cs3)c(-c3ccc(Br)cc3)n2)cc1,F180,MTT,48 h,71.8 µM
CC(C)c1cc(C(=O)N2Cc3ccccc3C2)c(O)c2c1C(=O)C(F)C2 (stereo not drawn),UMUC3,ATP luminescence,72 h,69.9 µM
O=C(/C=C/c1ccc(O)c(O)c1)O[C@@H]1C[C@](O)(C(=O)O)C[C@@H](O)[C@H]1O,RD,WST-1,48 h,30.1 µM
COc1cc(N2CCC(N3CCN(C)CC3)CC2)ccc1Nc1ncc(Cl)c(Nc2ccccc2S(=O)(=O)C(C)C)n1,RD,,72 h,0.25 µM
CS(=O)(=O)c1ccc(-n2cc(/C=N/N=c3\[nH]c(-c4ccc([N+](=O)[O-])cc4)cs3)c(-c3ccc([N+](=O)[O-])cc3)n2)cc1,F180,MTT,48 h,70.6 µM
COc1cc([C@@H]2c3cc4c(cc3[C@@H](O[C@@H]3O[C@@H]5CO[C@@H](C)O[C@H]5[C@H](O)[C@H]3O)[C@H]3COC(=O)[C@H]23)OCO4)cc(OC)c1O,Caco-2,MTS,24 h,21.8 µM
CC(C)C[C@H](NC(=O)[C@H](Cc1ccccc1)NC(=O)c1cnccn1)B(O)O,U-118-MG,ATP luminescence,,0.0075 µM
CC(C)/N=C1\c2cc(C(N)=O)nc3c(N)c(Cl)c(N)c(c23)N1C,HCC44,,,0.5 µM
COc1cc(/C=C/C(=O)/C=C/c2cn(-c3ccccc3)nc2-c2ccccc2)ccc1O,LLC-PK1,MTT,72 h,15.8 µM
O=C(O)CCCc1ccccc1,LoVo,MTT,72 h,> 50 µM
